From ChEMBL document CHEMBL3352164, “Discovery of N-(2,4-di-tert-butyl-5-hydroxyphenyl)-4-oxo-1,4-dihydroquinoline-3-carboxamide (VX-770, ivacaftor), a potent and orally bioavailable CFTR potentiator” (J Med Chem, 2014)
Each block holds one compound with its values, some of them ahead of it.

Columns and labels:
[1] = target: Cystic fibrosis transmembrane conductance regulator (Homo sapiens, UniProt P13569, F508DEL); test: Potentiation of human CFTR F508del mutant expressed in mouse NIH-3T3 cells after 30 mins by fluorescent voltage sensing optical assay; assay type: cell-based, NIH3T3
Cystic fibrosis transmembrane conductance regulator, sequence (P13569 as listed by the source): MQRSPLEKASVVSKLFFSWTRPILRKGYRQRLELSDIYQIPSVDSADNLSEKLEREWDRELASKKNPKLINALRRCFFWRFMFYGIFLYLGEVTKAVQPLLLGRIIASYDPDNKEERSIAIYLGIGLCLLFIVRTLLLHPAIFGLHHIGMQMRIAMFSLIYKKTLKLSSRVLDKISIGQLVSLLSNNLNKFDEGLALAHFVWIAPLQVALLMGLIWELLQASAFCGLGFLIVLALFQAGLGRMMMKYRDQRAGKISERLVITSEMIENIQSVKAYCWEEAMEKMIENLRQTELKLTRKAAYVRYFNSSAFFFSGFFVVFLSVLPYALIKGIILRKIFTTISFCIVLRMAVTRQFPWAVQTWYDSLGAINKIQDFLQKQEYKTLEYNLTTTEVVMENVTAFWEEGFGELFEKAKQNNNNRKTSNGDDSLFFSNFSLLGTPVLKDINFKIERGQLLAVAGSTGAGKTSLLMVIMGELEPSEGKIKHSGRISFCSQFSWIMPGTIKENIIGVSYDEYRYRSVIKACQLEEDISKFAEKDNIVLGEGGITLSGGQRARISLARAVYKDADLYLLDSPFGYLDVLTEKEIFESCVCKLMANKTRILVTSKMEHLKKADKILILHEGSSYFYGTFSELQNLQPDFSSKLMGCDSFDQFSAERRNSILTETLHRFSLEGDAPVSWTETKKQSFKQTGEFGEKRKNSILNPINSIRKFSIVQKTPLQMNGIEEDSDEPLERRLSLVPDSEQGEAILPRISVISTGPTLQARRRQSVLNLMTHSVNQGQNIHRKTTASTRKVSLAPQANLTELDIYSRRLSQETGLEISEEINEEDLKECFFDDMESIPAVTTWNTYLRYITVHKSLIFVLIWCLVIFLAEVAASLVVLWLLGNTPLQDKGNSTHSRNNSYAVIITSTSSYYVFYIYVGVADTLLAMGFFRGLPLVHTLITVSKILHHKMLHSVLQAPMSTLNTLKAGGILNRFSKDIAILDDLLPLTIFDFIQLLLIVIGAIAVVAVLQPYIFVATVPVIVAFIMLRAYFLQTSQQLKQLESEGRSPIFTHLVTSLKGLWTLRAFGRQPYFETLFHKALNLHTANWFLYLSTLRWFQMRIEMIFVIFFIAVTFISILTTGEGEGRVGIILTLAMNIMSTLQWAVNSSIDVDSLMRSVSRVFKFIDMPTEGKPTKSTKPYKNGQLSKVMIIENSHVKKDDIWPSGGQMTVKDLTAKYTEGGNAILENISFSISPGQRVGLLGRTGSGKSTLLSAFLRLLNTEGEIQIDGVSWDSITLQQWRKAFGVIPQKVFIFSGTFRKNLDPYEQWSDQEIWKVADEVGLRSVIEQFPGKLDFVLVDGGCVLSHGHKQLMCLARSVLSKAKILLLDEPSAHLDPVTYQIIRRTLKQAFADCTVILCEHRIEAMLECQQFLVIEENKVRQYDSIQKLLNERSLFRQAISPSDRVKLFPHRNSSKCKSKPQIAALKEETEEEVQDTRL
How it was run: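 NIH-3T3 fibroblasts stably expressing human F508del-CFTR were held 16–24 h at 27 °C to correct misfolding. Cells were washed in NaCl/HEPES bath, pH 7.4, then loaded with voltage-sensing dyes plus compound for 30 min at room temperature. Cl−-free bath with forskolin was added once, and membrane potential change was read by fluorescence. EC50 is mean ± SD of at least three determinations.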

[2] = system: Cystic fibrosis transmembrane conductance regulator (Homo sapiens), P13569 [F508del]; test: Potentiation of human CFTR F508del mutant expressed in mouse NIH-3T3 cells at 30 uM after 30 mins by fluorescent voltage sensing optical assay relative to VRT-532; assay type: cell-based; details: NIH3T3
Cystic fibrosis transmembrane conductance regulator (Homo sapiens), P13569 [F508del], sequence (P13569 as listed by the source): as above
How it was run: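 Same F508del-CFTR NIH-3T3 membrane-potential assay: 27 °C correction for 16–24 h, dye plus compound for 30 min at room temperature, then forskolin in Cl−-free bath. Compounds below 50% activity at 30 μM were not titrated. Their response at 30 μM is given as % of VRT-532.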

[3] = AUC (0 to infinity) in Sprague-Dawley rat at 1.29 mg/kg, iv; assay type: ADME, organism-based; parameters: dose 1.29 mg/kg, route intravenous, time infinity; details: plasma
How it was run: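 Male Sprague−Dawley rats, n = 3/group, single iv dose in dimethyl isosorbide/ethanol/PEG400/D5W (10%/15%/35%/40%) at 1 mL/kg. Carotid cannula blood at predose, 5, 15, 30, 45 min and 1, 2, 4, 6, 8, 12, 24, 36, 48 h. Plasma levels by LC/MS/MS (LLOQ 1 ng/mL, linear 1–2500 ng/mL). Noncompartmental analysis of mean profiles using measured doses.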

[4] = Clearance in Sprague-Dawley rat at 1.29 mg/kg, iv; assay type: ADME, organism-based; parameters: dose 1.29 mg/kg, route intravenous; details: in vivo
How it was run: (§1)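 Animals (n = 3/group; male mouse, Sprague-Dawley rat, beagle dog, cynomolgus monkey) got a single iv dose in dimethyl isosorbide/ethanol/PEG400/D5W (10%/15%/35%/40%) at 1 mL/kg. Heparinized blood was drawn via an indwelling carotid cannula from predose to 48 h. Plasma was assayed by LC/MS/MS (LLOQ 1 ng/mL, linear 1–2500 ng/mL). Parameters came from noncompartmental analysis of mean profiles using measured doses.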

[5] = Half life in Sprague-Dawley rat at 1.29 mg/kg, iv; assay type: ADME, organism-based; parameters: dose 1.29 mg/kg, route intravenous; details: in vivo; how it was run: as §1
[6] = Volume of distribution at steady state in Sprague-Dawley rat at 1.29 mg/kg, iv; assay type: ADME, organism-based; parameters: dose 1.29 mg/kg, route intravenous; details: in vivo, read-out: Vdss; how it was run: as §1
Cytochrome P450 2E1 = Cytochrome P450 2E1 (Homo sapiens, UniProt P05181); test: Inhibition of CYP2E1 (unknown origin); assay type: ADME
Cytochrome P450 2E1, sequence (P05181 whole entry): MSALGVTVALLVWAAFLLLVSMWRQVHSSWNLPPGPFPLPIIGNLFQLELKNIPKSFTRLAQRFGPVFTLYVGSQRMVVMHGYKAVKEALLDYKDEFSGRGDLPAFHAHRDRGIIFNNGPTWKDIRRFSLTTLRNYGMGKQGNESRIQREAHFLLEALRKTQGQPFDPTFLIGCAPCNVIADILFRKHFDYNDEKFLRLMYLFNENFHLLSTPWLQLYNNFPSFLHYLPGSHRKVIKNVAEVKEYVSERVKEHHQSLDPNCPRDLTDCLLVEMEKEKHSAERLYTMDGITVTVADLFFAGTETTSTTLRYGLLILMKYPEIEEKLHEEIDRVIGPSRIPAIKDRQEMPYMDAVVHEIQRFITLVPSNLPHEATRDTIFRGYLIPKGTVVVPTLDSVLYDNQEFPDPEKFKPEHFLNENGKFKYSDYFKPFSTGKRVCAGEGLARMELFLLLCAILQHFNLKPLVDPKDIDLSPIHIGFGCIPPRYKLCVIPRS

[7] = Clearance in mouse at 3 mg/kg, iv; assay type: ADME, organism-based; parameters: dose 3 mg/kg, route intravenous; details: in vivo; how it was run: as §1
[8] = Half life in mouse at 3 mg/kg, iv; assay type: ADME, organism-based; parameters: dose 3 mg/kg, route intravenous; details: in vivo; how it was run: as §1
[9] = Volume of distribution at steady state in mouse at 3 mg/kg, iv; assay type: ADME, organism-based; parameters: dose 3 mg/kg, route intravenous; details: in vivo, read-out: Vdss; how it was run: as §1
[10] = Half life in beagle dog at 0.9 mg/kg, iv; assay type: ADME, organism-based, Canis lupus familiaris; parameters: dose 0.9 mg/kg, route intravenous; details: in vivo; how it was run: as §1
[11] = Volume of distribution at steady state in beagle dog at 0.9 mg/kg, iv; assay type: ADME, organism-based, Canis lupus familiaris; parameters: dose 0.9 mg/kg, route intravenous; details: in vivo, read-out: Vdss; how it was run: as §1
[12] = Clearance in Cynomolgus monkey at 0.8 mg/kg, iv; assay type: ADME, organism-based, Macaca fascicularis; parameters: dose 0.8 mg/kg, route intravenous; details: in vivo; how it was run: as §1
[13] = Half life in Cynomolgus monkey at 0.8 mg/kg, iv; assay type: ADME, organism-based, Macaca fascicularis; parameters: dose 0.8 mg/kg, route intravenous; details: in vivo; how it was run: as §1
[14] = Volume of distribution at steady state in Cynomolgus monkey at 0.8 mg/kg, iv; assay type: ADME, organism-based, Macaca fascicularis; parameters: dose 0.8 mg/kg, route intravenous; details: in vivo, read-out: Vdss; how it was run: as §1
[15] = AUC (0 to infinity) in Sprague-Dawley rat at 3 mg/kg, po; assay type: ADME, organism-based; parameters: time infinity, dose 3 mg/kg, route oral; details: plasma
How it was run: (§2)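 Single oral dose, n = 3/group. Heparinized carotid-cannula blood was sampled at predose, 0.25, 0.5, 1, 1.5, 2, 4, 8, 12 and 24 h. Plasma levels were measured by LC/MS/MS (LLOQ 1 ng/mL). AUC and bioavailability were derived by noncompartmental analysis of mean concentration–time profiles against the iv arm.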

Canis familiaris [16] = test: Oral bioavailability in beagle dog at 3.8 mg/kg; details: in vivo
Canis familiaris [17] = test: AUC (0 to infinity) in beagle dog at 3.8 mg/kg, po; details: in vivo
[18] = Binding affinity to ligand-gated chloride channel (unknown origin); parameters: species or system Homo sapiens
[19] = Clearance in Sprague-Dawley rat at 2.5 mg/kg, iv; assay type: ADME, organism-based; parameters: dose 2.5 mg/kg, route intravenous; details: in vivo; how it was run: as §1
[20] = Half life in Sprague-Dawley rat at 2.5 mg/kg, iv; assay type: ADME, organism-based; parameters: dose 2.5 mg/kg, route intravenous; details: in vivo; how it was run: as §1
[21] = Volume of distribution at steady state in Sprague-Dawley rat at 2.5 mg/kg, iv; assay type: ADME, organism-based; parameters: dose 2.5 mg/kg, route intravenous; details: in vivo, read-out: Vdss; how it was run: as §1
[22] = Oral bioavailability in Sprague-Dawley rat at 2.5 mg/kg; assay type: ADME, organism-based; details: in vivo; how it was run: as §2
[23] = Clearance in beagle dog at 1 mg/kg, iv; assay type: ADME, organism-based, Canis lupus familiaris; parameters: dose 1 mg/kg, route intravenous; details: in vivo; how it was run: as §1
[24] = Half life in beagle dog at 1 mg/kg, iv; assay type: ADME, organism-based, Canis lupus familiaris; parameters: dose 1 mg/kg, route intravenous; details: in vivo; how it was run: as §1
[25] = Volume of distribution at steady state in beagle dog at 1 mg/kg, iv; assay type: ADME, organism-based, Canis lupus familiaris; parameters: dose 1 mg/kg, route intravenous; details: in vivo, read-out: Vdss; how it was run: as §1
[26] = target: GABA-A receptor; benzodiazepine site (Homo sapiens); test: Binding affinity to GABAA receptor (unknown origin)

SMILES: O=C(Oc1ccc2cc[nH]c2c1)c1c[nH]c2ccccc2c1=O
- Activity [2]: 19%

SMILES: CC(C)(C)c1ccc(NC(=O)c2c[nH]c3ccccc3c2=O)cc1O
- EC50 [1]: 3 nM
- AUC(0-inf) [3]: 260 ng·h/mL
- clearance [4]: 85.6 mL/min/kg
- half-life [5]: 0.7 h
- Vd [6]: 2.9 L/kg

SMILES: CC(C)(C)c1cc(C(C)(C)C)c(NC(=O)c2c[nH]c3ccccc3c2=O)cc1O [IVACAFTOR]
- EC50 [1]: 3 nM
- IC50 (Cytochrome P450 2E1): > 20000 nM
- clearance [7]: 20 mL/min/kg
- half-life [8]: 1.3 h
- Vd [9]: 2.8 L/kg
- half-life [10]: 13 h
- Vd [11]: 0.7 L/kg
- clearance [12]: 7.4 mL/min/kg
- half-life [13]: 6.7 h
- Vd [14]: 2.2 L/kg
- AUC(0-inf) [15]: 4800 ng·h/mL
- F (Canis familiaris [16]): 43%
- AUC (Canis familiaris [17]): 13500 ng·h/mL

SMILES: CC(=O)Nc1cc(NC(=O)c2c[nH]c3ccccc3c2=O)ccc1C(C)(C)C
- Activity [2]: 24%

SMILES: O=C(c1cnccc1O)N(Cc1ccccc1)Cc1ccccc1
- Activity [2]: 2%

SMILES: COC(=O)Nc1cc(NC(=O)c2c[nH]c3ccccc3c2=O)ccc1C(C)(C)C
- EC50 [1]: 3500 nM

SMILES: CCc1cc2cc[nH]c2cc1NC(=O)c1c[nH]c2ccccc2c1=O
- EC50 [1]: 20 nM

SMILES: O=C(c1ccc2ccccc2c1O)N(Cc1ccccc1)Cc1ccccc1
- EC50 [1]: 3500 nM

SMILES: O=C(c1cnc2ccccc2c1)N(Cc1ccccc1)Cc1ccccc1
- EC50 [1]: 16000 nM

SMILES: O=C(c1c[nH]c2ccccc2c1=O)N(Cc1ccccc1)Cc1ccccc1
- EC50 [1]: 2100 nM

SMILES: O=C(Nc1ccc2cc[nH]c2n1)c1c[nH]c2ccccc2c1=O
- Activity [2]: 13%

SMILES: N#CCc1ccccc1NC(=O)c1c[nH]c2ccccc2c1=O
- EC50 [1]: 8500 nM

SMILES: CC(C)(C)c1ccc(NC(=O)c2c[nH]c3ccccc3c2=O)cc1C(=O)O
- Activity [2]: 13%

SMILES: CCc1cccc(CC)c1NC(=O)c1c[nH]c2ccccc2c1=O
- EC50 [1]: 1500 nM

Other lines, results leading:

- EC50 [1]: 1700 nM
SMILES: CCc1ccc(NC(=O)c2c[nH]c3ccccc3c2=O)cc1N

- EC50 [1]: 200 nM
SMILES: CCc1ccccc1NC(=O)c1c[nH]c2ccccc2c1=O

- EC50 [1]: 800 nM
SMILES: CCc1ccc(NC(=O)c2c[nH]c3ccccc3c2=O)cc1

- Activity [2]: 12%
SMILES: O=C(Nc1ccc2nc[nH]c2c1)c1c[nH]c2ccccc2c1=O

- EC50 [1]: 100 nM
SMILES: CC(C)(C)c1ccc(NC(=O)c2c[nH]c3ccccc3c2=O)cc1F

- EC50 [1]: 400 nM
SMILES: CCCc1ccc(NC(=O)c2c[nH]c3ccccc3c2=O)cc1N

- EC50 [1]: 6900 nM
SMILES: Nc1cccc(NC(=O)c2c[nH]c3ccccc3c2=O)c1

- EC50 [1]: 1300 nM
SMILES: O=C(Nc1ccccc1)c1c[nH]c2ccccc2c1=O

- EC50 [1]: 100 nM
- IC50 [18]: 100 nM
- clearance [19]: 28 mL/min/kg
- half-life [20]: 1.3 h
- Vd [21]: 2.4 L/kg
- bioavailability [22]: 11%
- clearance [23]: 17 mL/min/kg
- half-life [24]: 0.9 h
- Vd [25]: 1.6 L/kg
- IC50 [26]: 100 nM
SMILES: O=C(Nc1ccc2cc[nH]c2c1)c1c[nH]c2ccccc2c1=O

- Activity [2]: 21%
SMILES: O=C1Cc2ccc(NC(=O)c3c[nH]c4ccccc4c3=O)cc2N1
